# Data as given in article PMC6437231 (Diabetes Therapy, 2019).
# Legend:
# [1] = assay type: in vivo, human; details: final two-compartment model
# Method in brief: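 Plasma semaglutide (LC–MS/MS) from 353 subjects in 9 trials with s.c. and i.v. dosing. Mixed-effects two-compartment model with first-order absorption and elimination; i.v. doses treated as a central bolus. Log-normal inter-individual variability on ka, CL, Q, Vc and Vp; (weight/85 kg) exponent on CL, Q, Vc and Vp; product strength (1, 1.34, 3, 10 mg/mL) on ka. Covariates kept at 10% alpha; CWRES >6 excluded; log-additive residual error.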
# plasma albumin = details: ref [5]; cited from earlier work
# [2] = assay type: in vivo, human; details: one-compartment model, 7 multiple-dose trials, s.c.
# Method in brief: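 Steady-state s.c. plasma data from seven multiple-dose trials, with dose escalation 0.25 > 0.5 > 1.0 mg (one trial to 1.5 mg). One-compartment mixed-effects model parameterised as CL/F, V/F and ka, each with inter-individual variability. […] Log-additive residual error; values with CWRES >6 excluded.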
# [3] = ref [6], cited from earlier work
# [4] = population PK model; ref [9]; cited from earlier work
# [5] = cited from earlier work
# [6] = s.c., trial 7 drug product strength
# [7] = one-compartment model from phase 3a trials
compound,measurement,setting,value
CC[C@H](C)[C@H](NC(=O)[C@H](Cc1ccccc1)NC(=O)[C@H](CCC(=O)O)NC(=O)[C@H](CCCCNC(=O)COCCOCCNC(=O)COCCOCCNC(=O)CC[C@H](NC(=O)CCCCCCCCCCCCCCCCC(=O)O)C(=O)O)NC(=O)[C@H](C)NC(=O)[C@H](C)NC(=O)[C@H](CCC(N)=O)NC(=O)CNC(=O)[C@H](CCC(=O)O)NC(=O)[C@H](CC(C)C)NC(=O)[C@H](Cc1ccc(O)cc1)NC(=O)[C@H](CO)NC(=O)[C@H](CO)NC(=O)[C@@H](NC(=O)[C@H](CC(=O)O)NC(=O)[C@H](CO)NC(=O)[C@@H](NC(=O)[C@H](Cc1ccccc1)NC(=O)[C@@H](NC(=O)CNC(=O)[C@H](CCC(=O)O)NC(=O)C(C)(C)NC(=O)[C@@H](N)Cc1cnc[nH]1)[C@@H](C)O)[C@@H](C)O)C(C)C)C(=O)N[C@@H](C)C(=O)N[C@@H](Cc1c[nH]c2ccccc12)C(=O)N[C@@H](CC(C)C)C(=O)N[C@H](C(=O)N[C@@H](CCCNC(=N)N)C(=O)NCC(=O)N[C@@H](CCCNC(=N)N)C(=O)NCC(=O)O)C(C)C [semaglutide],Central volume (Vc),"[1]; 9 trials, body weight 85 kg",3.59 L
same,Peripheral volume (Vp),"[1]; 9 trials, body weight 85 kg",4.10 L
same,Higher CL in subjects with type 2 diabetes compared to healthy subjects,[1]; 95% CI 9–16%,12%
same,Body weight effect on Vc and Vp,[1]; exponent of (weight/85 kg),0.923
same,T2D effect on ka,"[1]; factor, T2D vs normoglycaemia",0.544
same,Injection site effect on F,"[1]; factor, thigh vs abdomen",0.883
same,"Drug product strength effects on ka, 3 mg",[1]; [6],0.0526
same,"Drug product strength effects on ka, 10 mg",[1]; [6],0.139
same,Bioavailability estimated by the final model,"[1]; s.c., 95% CI 0.80–0.90",85%
same,Lower bioavailability when using the thigh compared with the abdomen,"[1]; s.c., 95% CI 0.84–0.92",12%
same,Total volume of distribution (Vc + Vp),"[1]; typical subject with T2D, 85 kg",approximately 8 L
same,Bound to plasma albumin,plasma albumin,more than 99%
same,Absorption rate constant (ka),[2]; 267 subjects,0.0296 h⁻¹
same,"Apparent clearance (CL/F), healthy volunteer with body weight of 85 kg",[2],0.0415 L/h
same,CL/F for subject with T2D and body weight of 85 kg,[3]; [7],0.0478 L/h
same,Total volume/F (V/F),[3]; [7],12.2 L
same,Inter-individual variability in clearance,"[3]; phase 3 analysis, CV",12.9%
dulaglutide,Greater CL compared to semaglutide,[4],approximately 50%
same,"Interindividual variability, coefficient of variation (CV) for CL",[4],40.5%
same,Lower volume of distribution compared to semaglutide,[4],20%
same,Slower absorption compared to semaglutide,[4],approximately threefold
liraglutide,Elimination compared with semaglutide,"[5]; population PK model, ref [10]",much faster elimination
same,Bioavailability after administration in the thigh versus the abdomen,[5]; ref [16],slightly lower
